A short description of data set [1]: Cytotoxicity against human PBMC after 48 hrs by trypan blue exclusion assay. The following applies: PBMC (peripheral blood mononuclear cells), read-out: LD50. The data set is classed as toxicity, cell-based. A digest of the protocol:
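Human PBMCs came from healthy donors' venous blood by histopaque-1077 density separation. Cells were washed in RPMI 1640 with 2 mM L-glutamine and resuspended in RPMI with 10% FBS at 1x10^5 cells/ml. Trypan blue exclusion followed the procedure adapted from the microfilarial motility assay. LD50 was taken as the dose giving 50% cytotoxicity.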

A short description of data set [2]: Antifilarial activity against Brugia malayi microfilariae isolated from peritoneal cavity of infected Meriones unguiculatus assessed as loss of motility incubated for 48 hrs by microscopy. Format: functional. The method, boiled down: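 Jird peritoneal Mf cleaned of exudate cells by 1 h adherence at 37°C. Exposed to compound over 1–100 µM final with shaking at 37°C, 30 min, 150 rpm in 0.9% saline. Washed, plated at 100 Mf per well in RPMI, triplicate wells, then 48 h at 37°C in 5% CO2. Vehicle control 1% DMSO. Loss of motility read by microscopy; experiment repeated three times; IC50 calculated.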

The nature of data set [3]: Antifilarial activity against Brugia malayi microfilariae isolated from peritoneal cavity of infected Meriones unguiculatus assessed as loss of motility at 500 uM incubated for 48 hrs by microscopy. The data set is classed as functional. A digest of the protocol:
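Jird peritoneal Mf washed in RPMI 1640 with gentamycin, penicillin and streptomycin, then held 1 h at 37°C on dishes to remove exudate cells. About 300 Mf in 0.9% saline exposed to compound with shaking at 37°C, 30 min, 150 rpm. 100 Mf per well, in triplicate, then 48 h at 37°C in 5% CO2 in RPMI. Stocks were 2 mM in DMSO; vehicle control 1% DMSO. Motility scored by microscopy; mean ± SEM % loss of motility.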

A further data set has as its system Brugia malayi. The data set is described as follows: Induction of apoptosis in Brugia malayi microfilariae isolated from peritoneal cavity of infected Meriones unguiculatus after 48 hrs by acridine orange/ethidium bromide dual staining based epifluorescence microscopy. The data set is classed as functional. The method, boiled down: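 Mf, control or treated for 48 h, washed and resuspended in cold PBS. Dye mix of 100 µg/mL AO and 100 µg/mL EB in PBS added. Viewed by epifluorescence microscopy with 480/30 nm excitation; green nuclei scored as live, orange/red as apoptotic or dead. Staurosporine was the positive control and untreated Mf the negative control.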

Activity calls are given as the source filed them. The calls are words filed in the database; no cut-off is given here.

One may read the IC50 as the point on the concentration scale where inhibition reaches its midpoint.

As to `Cc1ccc(S(=O)(=O)Nc2ccc(C(=O)/C=C/c3cccc(Br)c3)cc2)cc1`, the CC50 at 48 h in data set [1] turned out to be 80 µM. Also, in data set [2], the IC50 came out at 15 µM. Also, the Activity in data set [3] stood at 100%. Moreover, in the data set on Brugia malayi, the outcome was Active.
For `Cc1ccc(S(=O)(=O)Nc2ccc(C(=O)/C=C/c3ccc(-c4ccccc4)cc3)cc2)cc1`, in data set [3], the Activity worked out at 6.24%.
Consider `COc1ccc(/C=C/C(=O)c2ccc(NS(C)(=O)=O)cc2)cc1`, for which the CC50 at 48 h in data set [1] amounted to 194 µM. The IC50 in data set [2] came to 60 µM. In addition, in data set [3], the Activity was found to be 100%. In the data set with Brugia malayi, the result was Active.
Take `COc1ccc(/C=C/C(=O)c2ccc(NS(=O)(=O)c3ccccc3)cc2)cc1`: the Activity in data set [3] worked out at 1.81%.
On the same count and under the same terms, to `Cc1ccc(S(=O)(=O)Nc2ccc(C(=O)/C=C/c3ccccc3Cl)cc2)cc1` belongs 4.1%.
For `O=C(/C=C/c1ccc(Br)cc1)c1ccc(NS(=O)(=O)c2ccccc2)cc1`, the CC50 at 48 h in data set [1] was 265 µM. In addition, the concentration for half-maximal inhibition (IC50) in data set [2] was found to be 70 µM. For the same compound, the Activity in data set [3] amounted to 100%. Further, the outcome in the data set on Brugia malayi was Active.
For `Cc1ccc(S(=O)(=O)Nc2ccc(C(=O)/C=C/c3ccc(Cl)cc3)cc2)cc1`, in data set [3], the Activity turned out to be 1.58%.
As for `Cc1ccc(S(=O)(=O)Nc2ccc(C(=O)/C=C/c3ccc(O)cc3)cc2)cc1`, in data set [1], the CC50 at 48 h amounted to 270 µM. Besides, the IC50 in data set [2] was found to be 82 µM. The Activity in data set [3] was 100%. Besides, the outcome in the data set on Brugia malayi was Active.
As to `O=C(/C=C/c1ccco1)c1ccc(NS(=O)(=O)c2ccccc2)cc1`, in data set [3], the Activity came out at 8.11%.
Regarding `Cc1ccc(S(=O)(=O)Nc2ccc(C(=O)/C=C/c3ccccc3)cc2)cc1`, the CC50 at 48 h in data set [1] turned out to be 335 µM. Further, the IC50 in data set [2] was determined as 9.7 µM. Also, the Activity in data set [3] was found to be 100%. Also, in the data set with Brugia malayi, the result was Active.
For the compound `Cc1ccc(S(=O)(=O)Nc2ccc(C(=O)/C=C/c3ccccc3Br)cc2)cc1`, in data set [3], the Activity is 3.04%.
On to `CS(=O)(=O)Nc1ccc(C(=O)/C=C/c2ccc([N+](=O)[O-])cc2)cc1`, for which the CC50 at 48 h in data set [1] came to 188 µM. Besides, the IC50 in data set [2] was 4.4 µM. Besides, the Activity in data set [3] came to 100%. The outcome in the data set on Brugia malayi was Active.
On to `O=C(/C=C/c1ccc(Br)s1)c1ccc(NS(=O)(=O)c2ccccc2)cc1`, for which the Activity in data set [3] turned out to be 9%.
Regarding `O=C(/C=C/c1ccc(Cl)cc1)c1ccc(NS(=O)(=O)c2ccccc2)cc1`, in data set [1], the CC50 at 48 h came out at 177 µM. In addition, the IC50 in data set [2] came to 17 µM. Also, the Activity in data set [3] was found to be 100%. In addition, in the data set on Brugia malayi, the outcome was Active.
Turning to `O=C(/C=C/c1ccccc1Br)c1ccc(NS(=O)(=O)c2ccccc2)cc1`, the Activity in data set [3] was determined as 13.4%.
As to `O=C(/C=C/c1ccccc1Cl)c1ccc(NS(=O)(=O)c2ccccc2)cc1`, the Activity in data set [3] amounted to 33.3%.
On to `O=C(/C=C/c1ccc(O)cc1)c1ccc(NS(=O)(=O)c2ccccc2)cc1`, for which, in data set [3], the Activity worked out at 5.2%.
Turning to `CN(C)c1ccc(/C=C/C(=O)c2ccc(NS(=O)(=O)c3ccccc3)cc2)cc1`, the Activity in data set [3] is 3.75%.
With `Cc1ccc(/C=C/C(=O)c2ccc(NS(=O)(=O)c3ccc(C)cc3)cc2)cc1`, the CC50 at 48 h in data set [1] stood at 140 µM. Besides, the IC50 in data set [2] worked out at 8.2 µM. Moreover, the Activity in data set [3] stood at 100%. The result in the data set with Brugia malayi was Active.
The corresponding values for `CS(=O)(=O)Nc1ccc(C(=O)/C=C/c2ccccc2)cc1` are 134 µM, 32 µM, 100% and “Active”.
Regarding `Cc1ccc(/C=C/C(=O)c2ccc(NS(=O)(=O)c3ccccc3)cc2)cc1`, in data set [3], the Activity is 6.34%.
For `Cc1ccc(S(=O)(=O)Nc2ccc(C(=O)/C=C/c3ccc(Br)cc3)cc2)cc1`, the CC50 at 48 h in data set [1] worked out at 220 µM. Moreover, the IC50 in data set [2] was 4.6 µM. For the same compound, the Activity in data set [3] amounted to 100%. The outcome with Brugia malayi was Active.
In the case of `O=C(/C=C/c1ccc([N+](=O)[O-])cc1)c1ccc(NS(=O)(=O)c2ccccc2)cc1`, the Activity in data set [3] was found to be 100%. In addition, the result in the data set on Brugia malayi was Active.
For the compound `O=C(/C=C/c1ccccc1)c1ccc(NS(=O)(=O)c2ccccc2)cc1`, the Activity in data set [3] stood at 4.52%.
`O=C(/C=C/c1ccc(F)cc1)c1ccc(NS(=O)(=O)c2ccccc2)cc1`: in data set [1], the CC50 at 48 h is 217 µM. Moreover, the IC50 in data set [2] came out at 4.5 µM. Further, the Activity in data set [3] amounted to 100%. Also, the result in the data set with Brugia malayi was Active.
Take `COc1ccc(/C=C/C(=O)c2ccc(NS(=O)(=O)c3ccc(C)cc3)cc2)cc1`: the Activity in data set [3] came to 82.7%.
With `Cc1ccc(S(=O)(=O)Nc2ccc(C(=O)/C=C/c3ccc(C(C)C)cc3)cc2)cc1`, the CC50 at 48 h in data set [1] worked out at 50 µM. In addition, the IC50 in data set [2] is 20 µM. The Activity in data set [3] turned out to be 100%. The result in the data set with Brugia malayi was Active.

The record behind these values is ChEMBL document CHEMBL3870323, “Sulfonamide chalcones: Synthesis and in vitro exploration for therapeutic potential against Brugia malayi” (Eur J Med Chem, 2016).
